These results are taken from ChEMBL document CHEMBL4477204, “Tetrahydroisoquinoline-Derived Urea and 2,5-Diketopiperazine Derivatives as Selective Antagonists of the Transient Receptor Potential Melastatin 8 (TRPM8) Channel Receptor and Antiprostate Cancer Agents” (J Med Chem, 2016).

Active and inactive are the calls of the source. No cut-off for these calls is given here.

Data set [1] addresses Transient receptor potential cation channel subfamily A member 1 (Rattus norvegicus, UniProt Q6RI86). Description: Antagonist activity at recombinant rat TRPA1 expressed in HEK293 cells assessed as inhibition of AITC-induced intracellular calcium accumulation preincubated for 5 mins followed by AITC addition by Fluo-4-AM probe-based spectrofluorimetric assay. It is filed as cell-based. In short, it runs like this:
(§1)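 HEK-293 cells stably expressing the listed TRP channel (human TRPV1; rat TRPM8, TRPA1, TRPV2, TRPV3 or TRPV4) were Fluo-4-AM loaded (4 µM, 1 h, 25 °C) and suspended in Tyrode's buffer pH 7.4. Compound was added 5 min before agonist: icilin 0.25 µM (TRPM8), capsaicin 0.1 µM (TRPV1), AITC 100 µM (TRPA1), LPC 3 µM (TRPV2), thymol 100 µM (TRPV3), 4α-PDD 1 µM (TRPV4). Agonist alone was taken as 100%. IC50 from sigmoidal fit, at least triplicate.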

Data set [2] has as its system LNCaP. The data set is described as follows: Cytotoxicity against human LNCAP cells assessed as inhibition of cell growth at 10 uM after 72 hrs by trypan blue assay. It is filed as functional. The settings on record: for inhibition of growth at 10 µM: read-out: GI. An outline of the steps:
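LNCaP cells were grown in RPMI-1640 with 10% FBS and given a daily dose of compound for 72 h. Cells were then counted in a Burker chamber, with cell number also estimated from dsDNA content at 4 pg DNA/cell. Dead cells were scored with 0.4% trypan blue. Statistics used ANOVA with Bonferroni's test.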

Data set [3] concerns the target T1, Heat sensitive channel TRPV3 (Rattus norvegicus, UniProt Q4QYD9).
T1 sequence (Q4QYD9 whole entry): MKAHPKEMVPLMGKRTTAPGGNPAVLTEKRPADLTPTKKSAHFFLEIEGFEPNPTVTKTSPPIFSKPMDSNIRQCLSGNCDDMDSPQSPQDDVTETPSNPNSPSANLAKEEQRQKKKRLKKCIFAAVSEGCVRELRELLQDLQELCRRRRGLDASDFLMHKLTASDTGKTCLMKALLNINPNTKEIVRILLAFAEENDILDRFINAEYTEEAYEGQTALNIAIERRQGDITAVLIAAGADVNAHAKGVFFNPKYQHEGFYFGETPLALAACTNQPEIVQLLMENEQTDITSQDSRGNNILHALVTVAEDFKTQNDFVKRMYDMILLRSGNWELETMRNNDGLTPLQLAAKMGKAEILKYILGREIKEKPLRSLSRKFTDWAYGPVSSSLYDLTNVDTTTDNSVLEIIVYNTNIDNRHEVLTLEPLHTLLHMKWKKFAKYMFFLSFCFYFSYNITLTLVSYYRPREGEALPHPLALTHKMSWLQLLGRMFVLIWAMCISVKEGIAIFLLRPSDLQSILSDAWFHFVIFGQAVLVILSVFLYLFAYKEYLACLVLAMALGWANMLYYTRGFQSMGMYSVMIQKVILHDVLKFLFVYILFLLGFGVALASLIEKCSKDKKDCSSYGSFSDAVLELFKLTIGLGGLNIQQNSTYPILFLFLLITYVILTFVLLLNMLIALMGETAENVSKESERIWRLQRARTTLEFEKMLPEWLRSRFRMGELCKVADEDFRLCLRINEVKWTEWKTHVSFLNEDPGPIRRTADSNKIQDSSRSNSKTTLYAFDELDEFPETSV
The data set is described as follows: Antagonist activity at recombinant rat TRPV3 expressed in HEK293 cells assessed as inhibition of thymol-induced intracellular calcium accumulation preincubated for 5 mins followed by thymol addition by Fluo-4-AM probe-based spectrofluorimetric assay. It is filed as cell-based. An outline of the steps:
as §1
A general note: Calcium assays in cells follow changes in intracellular calcium, usually with a dye or a luminescent sensor.

The nature of a further data set: in vitro. Particulars: C57BL/6, mouse, liver microsomes.
In data set [4] the target is Transient receptor potential cation channel subfamily V member 4 (Rattus norvegicus) (UniProt Q9ERZ8). The data set is described as follows: Antagonist activity at recombinant rat TRPV4 expressed in HEK293 cells assessed as inhibition of 4alphaPDD-induced intracellular calcium accumulation up to 10 uM preincubated for 5 mins followed by 4alphaPDD addition by Fluo-4-AM probe-based spectrofluorimetric assay. It is filed as cell-based. An outline of the steps:
as §1

For data set [5], the target named is T2, Transient receptor potential cation channel subfamily V member 2 (Rattus norvegicus, UniProt Q9WUD2).
T2 sequence (Q9WUD2 whole entry): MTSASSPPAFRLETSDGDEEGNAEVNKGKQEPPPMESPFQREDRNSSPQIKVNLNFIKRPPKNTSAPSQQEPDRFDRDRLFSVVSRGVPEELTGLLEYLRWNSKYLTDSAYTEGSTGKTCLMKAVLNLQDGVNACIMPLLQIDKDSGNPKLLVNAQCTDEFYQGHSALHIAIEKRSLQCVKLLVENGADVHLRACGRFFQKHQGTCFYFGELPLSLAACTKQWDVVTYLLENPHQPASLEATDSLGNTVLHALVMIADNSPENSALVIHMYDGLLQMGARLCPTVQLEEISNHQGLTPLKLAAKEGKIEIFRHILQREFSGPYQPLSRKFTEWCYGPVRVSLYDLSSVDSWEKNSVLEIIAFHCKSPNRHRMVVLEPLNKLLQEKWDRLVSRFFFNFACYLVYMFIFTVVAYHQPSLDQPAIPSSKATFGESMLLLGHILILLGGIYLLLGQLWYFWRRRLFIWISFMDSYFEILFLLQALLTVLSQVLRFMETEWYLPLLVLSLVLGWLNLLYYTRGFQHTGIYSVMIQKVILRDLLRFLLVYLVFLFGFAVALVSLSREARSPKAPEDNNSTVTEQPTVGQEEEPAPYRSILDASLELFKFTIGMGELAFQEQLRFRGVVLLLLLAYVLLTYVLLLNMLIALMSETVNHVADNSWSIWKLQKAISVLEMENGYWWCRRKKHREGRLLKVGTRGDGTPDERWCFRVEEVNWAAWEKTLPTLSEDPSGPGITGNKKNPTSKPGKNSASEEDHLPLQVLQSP
The data set is described as follows: Antagonist activity at recombinant rat TRPV2 expressed in HEK293 cells assessed as inhibition of LPC-induced intracellular calcium accumulation preincubated for 5 mins followed by LPC addition by Fluo-4-AM probe-based spectrofluorimetric assay. Format: cell-based. An outline of the steps: as §1

In data set [6] the target is Transient receptor potential cation channel subfamily V member 1 (Homo sapiens, UniProt Q8NER1). Description: Antagonist activity at recombinant human TRPV1 expressed in HEK293 cells assessed as inhibition of capsaicin-induced intracellular calcium accumulation preincubated for 5 mins followed by capsaicin addition by Fluo-4-AM probe-based spectrofluorimetric assay. Format: cell-based. An outline of the steps:
as §1

Data set [7] is described as follows: Cytotoxicity against human PNT1A cells assessed as reduction in cell viability by measuring fluorescence gated cells at 10 uM after 72 hrs by CBNF assay (reference value: 94.1%). It is filed as cell-based. The settings on record: read-out: Activity.
The subject of another data set is CWR22R. Description: Cytotoxicity against human 22Rv1 cells assessed as reduction in cell viability by measuring fluorescence gated cells at 10 uM after 72 hrs by CBNF assay (reference value: 81.3%). It is filed as functional.
The subject of data set [8] is LNCaP. The data set is described as follows: Cytotoxicity against human LNCAP cells assessed as reduction in cell viability by measuring fluorescence gated cells at 10 uM after 72 hrs by CBNF assay (reference value: 83.3%). It is filed as functional.

Sequence of Transient receptor potential cation channel subfamily V member 1 (Q8NER1 whole entry): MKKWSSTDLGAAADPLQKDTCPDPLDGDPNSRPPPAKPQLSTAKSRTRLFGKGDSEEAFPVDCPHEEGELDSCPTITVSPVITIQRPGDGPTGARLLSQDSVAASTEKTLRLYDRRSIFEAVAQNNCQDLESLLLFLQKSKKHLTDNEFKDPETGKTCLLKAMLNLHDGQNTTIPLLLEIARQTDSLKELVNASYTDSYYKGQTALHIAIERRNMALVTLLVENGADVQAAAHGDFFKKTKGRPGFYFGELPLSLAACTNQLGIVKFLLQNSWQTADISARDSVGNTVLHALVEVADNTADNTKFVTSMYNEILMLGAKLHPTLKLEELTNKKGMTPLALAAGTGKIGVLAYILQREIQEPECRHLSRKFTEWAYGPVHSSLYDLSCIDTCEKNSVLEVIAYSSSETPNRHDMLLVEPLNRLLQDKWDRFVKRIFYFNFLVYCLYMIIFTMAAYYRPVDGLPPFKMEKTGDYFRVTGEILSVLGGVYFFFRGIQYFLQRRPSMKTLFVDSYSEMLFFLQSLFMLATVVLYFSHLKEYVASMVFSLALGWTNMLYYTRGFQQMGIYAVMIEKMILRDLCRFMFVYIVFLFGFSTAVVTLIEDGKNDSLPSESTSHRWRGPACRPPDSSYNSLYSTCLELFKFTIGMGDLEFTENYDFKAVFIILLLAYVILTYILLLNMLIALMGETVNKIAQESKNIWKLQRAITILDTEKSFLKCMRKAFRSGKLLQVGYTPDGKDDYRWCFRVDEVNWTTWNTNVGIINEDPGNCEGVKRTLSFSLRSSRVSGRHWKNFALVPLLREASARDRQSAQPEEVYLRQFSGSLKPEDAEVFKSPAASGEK
Sequence of Transient receptor potential cation channel subfamily A member 1 (Q6RI86 whole entry): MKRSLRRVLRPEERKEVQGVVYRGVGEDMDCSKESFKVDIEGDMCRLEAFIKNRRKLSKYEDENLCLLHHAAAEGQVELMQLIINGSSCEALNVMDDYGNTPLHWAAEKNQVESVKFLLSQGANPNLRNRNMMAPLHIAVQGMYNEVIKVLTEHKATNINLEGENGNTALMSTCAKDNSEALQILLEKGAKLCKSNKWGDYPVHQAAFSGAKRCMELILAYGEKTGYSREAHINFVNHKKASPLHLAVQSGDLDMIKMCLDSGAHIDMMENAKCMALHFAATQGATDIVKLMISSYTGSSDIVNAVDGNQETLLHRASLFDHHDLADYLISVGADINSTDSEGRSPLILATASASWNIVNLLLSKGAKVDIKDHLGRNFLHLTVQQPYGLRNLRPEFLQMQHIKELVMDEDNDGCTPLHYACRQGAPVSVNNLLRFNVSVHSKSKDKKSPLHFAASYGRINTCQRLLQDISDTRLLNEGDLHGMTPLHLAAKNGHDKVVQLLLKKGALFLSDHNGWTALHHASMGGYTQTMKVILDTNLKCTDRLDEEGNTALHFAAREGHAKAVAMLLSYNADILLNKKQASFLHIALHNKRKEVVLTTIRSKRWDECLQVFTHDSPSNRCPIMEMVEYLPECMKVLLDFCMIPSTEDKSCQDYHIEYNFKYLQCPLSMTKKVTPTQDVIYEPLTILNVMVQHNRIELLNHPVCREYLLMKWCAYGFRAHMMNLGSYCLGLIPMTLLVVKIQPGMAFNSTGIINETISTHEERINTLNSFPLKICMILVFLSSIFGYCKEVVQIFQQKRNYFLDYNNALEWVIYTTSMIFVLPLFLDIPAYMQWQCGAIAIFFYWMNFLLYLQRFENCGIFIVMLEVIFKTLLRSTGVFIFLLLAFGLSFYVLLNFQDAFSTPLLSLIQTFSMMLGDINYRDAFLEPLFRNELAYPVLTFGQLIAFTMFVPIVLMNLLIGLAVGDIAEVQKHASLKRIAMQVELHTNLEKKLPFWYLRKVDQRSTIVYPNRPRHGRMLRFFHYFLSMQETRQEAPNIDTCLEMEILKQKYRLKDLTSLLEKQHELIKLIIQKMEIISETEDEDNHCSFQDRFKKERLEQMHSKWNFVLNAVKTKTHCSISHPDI
Sequence of Transient receptor potential cation channel subfamily V member 4 (Rattus norvegicus) (Q9ERZ8 whole entry): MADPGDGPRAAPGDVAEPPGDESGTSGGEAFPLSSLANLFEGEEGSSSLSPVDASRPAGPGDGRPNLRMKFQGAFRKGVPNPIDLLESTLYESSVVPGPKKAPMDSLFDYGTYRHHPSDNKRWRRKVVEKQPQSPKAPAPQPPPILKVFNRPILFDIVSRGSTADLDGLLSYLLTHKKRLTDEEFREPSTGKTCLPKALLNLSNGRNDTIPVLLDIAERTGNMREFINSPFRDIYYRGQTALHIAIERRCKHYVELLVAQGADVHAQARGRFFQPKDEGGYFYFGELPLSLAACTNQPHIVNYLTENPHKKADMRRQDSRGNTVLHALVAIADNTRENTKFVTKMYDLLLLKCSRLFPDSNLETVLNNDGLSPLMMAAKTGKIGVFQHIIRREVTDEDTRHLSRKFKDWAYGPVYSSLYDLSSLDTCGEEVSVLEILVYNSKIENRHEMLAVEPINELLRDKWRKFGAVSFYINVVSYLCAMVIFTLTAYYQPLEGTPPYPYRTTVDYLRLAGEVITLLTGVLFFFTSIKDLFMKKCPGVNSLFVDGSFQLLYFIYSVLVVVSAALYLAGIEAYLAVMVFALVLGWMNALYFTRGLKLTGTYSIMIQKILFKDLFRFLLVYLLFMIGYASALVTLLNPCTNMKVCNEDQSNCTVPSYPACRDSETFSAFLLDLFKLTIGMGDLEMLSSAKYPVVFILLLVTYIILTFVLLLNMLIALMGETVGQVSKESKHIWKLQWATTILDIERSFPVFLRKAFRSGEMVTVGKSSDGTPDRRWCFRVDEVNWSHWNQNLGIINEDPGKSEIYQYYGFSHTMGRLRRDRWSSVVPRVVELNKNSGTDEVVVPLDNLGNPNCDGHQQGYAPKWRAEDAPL

Broadly, the IC50 is the concentration at which inhibition is half-maximal. In general, CLint scaled refers to the capacity of the preparation to metabolise the compound, expressed as a volume cleared per time. A lower CLint scaled goes with slow turnover. With `COc1cc(/C=C2\NC(=O)[C@@H]3Cc4c(OC)c(C)c(OC)c(OC)c4[C@@H](c4ccccc4)N3C2=O)c(OC)c(C)c1OC`, the IC50 in data set [1] is 14.2 µM; in data set [3], 34.3 µM; in [5], 12.4 µM; in data set [6], 68.9 µM. Moreover, the “growth inhibition (GI)” value with LNCaP [2] is “Active”. Besides, the CLint scaled at 1 h, 3 µM in the data set “in vitro” turned out to be 15.6 mL/min/kg. The inhibition entry in data set [4] is “inactive”.

With `COc1cc2c(cc1OC)[C@H](c1ccccc1)N(C(=O)N1CCc3cc(OC)c(OC)cc3[C@@H]1c1ccccc1)CC2` (racemic), the IC50 was 10 µM in data set [1], more than 100 µM in [3], 51.9 µM in [5] and 53 µM in [6]. The “growth inhibition (GI)” value in the data set with LNCaP [2] is “Active”. Also, the inhibition entry in data set [4] is “inactive”.

Regarding `COc1cc2c(cc1OC)[C@H](c1ccc(F)cc1)N(C(=O)N1CCc3cc(OC)c(OC)cc3[C@@H]1c1ccc(F)cc1)CC2` (racemic), the IC50 in data set [1] worked out at 16.4 µM; in data set [3] it was 72.9 µM; in [5] it was 94.3 µM; in data set [6], 68.5 µM. For the same compound, the viability at 72 h, 10 µM in [7] worked out at 92.7%. In addition, in the data set with LNCaP [2], the inhibition of growth at 10 µM is 64.3%. Also, the Activity with CWR22R was found to be 82.2%; in the data set with LNCaP [8], 54.4%. Besides, in the data set “in vitro”, the CLint scaled at 1 h, 3 µM stood at 75.2 mL/min/kg. Besides, in data set [4], the inhibition entry is “inactive”.

Take `COc1cc2c(cc1OC)[C@H](c1ccc(Cl)cc1)N(C(=O)N1CCc3cc(OC)c(OC)cc3[C@@H]1c1ccc(Cl)cc1)CC2` (racemic): the IC50 in data set [1] was 23.9 µM; in [3], more than 100 µM; in [5], 54.9 µM; in [6], 49.7 µM. Also, the inhibition of growth at 10 µM in the data set on LNCaP [2] turned out to be 50.4%. In addition, the inhibition entry in data set [4] is “inactive”.
